ChEMBL document CHEMBL1125068, “Structure-based, C2 symmetric inhibitors of HIV protease” (J Med Chem, 1990)

Tests used:
[1] = molecular target: T1, Human immunodeficiency virus type 1 protease (Human immunodeficiency virus 1, UniProt Q72874); assay: Inhibitory activity against recombinant HIV-1 Protease
H9 [2] = assay: In vitro inhibitory activity against HIV-1 in H9 cells; format: functional, cell-based; conditions: Homo sapiens
In short: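 H9 cells (2 × 10⁴) were infected with 100 TCID₅₀ HIV-1 3B for 2 h, washed, then cultured at 37 °C with inhibitor. Viral replication was read as p24 antigen by ELISA on days 7 and 10, and IC₅₀ was taken from the dose-response. Viability of uninfected cultures was checked by trypan blue exclusion.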

H9 [3] = assay: In vitro inhibitory cytopathic effect against HIV-1 in H9 cells; format: functional; conditions: Homo sapiens, H9, read-out: TC50
MT4 [4] = assay: In vitro inhibitory cytopathic effect against HIV-1 in MT-4 cells; format: functional; conditions: Homo sapiens, MT4, read-out: TC50
In short: (§1)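 MT4 cells (1 × 10⁴) were infected with 10 TCID₅₀ HIV-1 3B for 2 h, washed, and grown at 37 °C in inhibitor-containing medium. Viral cytopathic effect and compound toxicity were both scored on day 5 by MTT uptake. IC₅₀ and TC₅₀ came from this read-out.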

[5] = molecular target: T1, Human immunodeficiency virus type 1 protease; assay: Inhibitory activity against recombinant HIV-1 protease.
MT4 [6] = assay: In vitro inhibitory activity against HIV-1 in MT-4 cells; format: functional, cell-based; conditions: Homo sapiens; in short: as §1

With `CC(=O)N[C@H](C(=O)N[C@@H](Cc1ccccc1)C(O)[C@H](Cc1ccccc1)NC(=O)[C@@H](NC(C)=O)C(C)C)C(C)C` the IC50 [1] was 12 nM.
In the case of `CC(C)(C)OC(=O)N[C@@H](Cc1ccccc1)[C@H](O)[C@H](O)[C@H](Cc1ccccc1)NC(=O)OC(C)(C)C`, the IC50 [1] is reported as 12 nM.
Work on `CC(C)[C@H](NC(=O)OCc1ccccc1)C(=O)N[C@@H](Cc1ccccc1)[C@@H](O)[C@@H](O)[C@H](Cc1ccccc1)NC(=O)[C@H](NC(=O)OCc1ccccc1)C(C)C` yielded an IC50 (H9 [2]) of 20 nM, a CC50 (H9 [3]) of 60000 nM and a CC50 (MT4 [4]) of over 100000 nM. For the same molecule, the IC50 [5] was 0.22 nM and the IC50 (MT4 [6]) was 16 nM.
`CC(C)[C@H](NC(=O)OCc1ccccc1)C(=O)N[C@@H](Cc1ccccc1)[C@H](O)[C@@H](O)[C@H](Cc1ccccc1)NC(=O)[C@H](NC(=O)OCc1ccccc1)C(C)C` showed an IC50 (H9 [2]) of 60 nM, a CC50 (H9 [3]) of over 100000 nM and a CC50 (MT4 [4]) of over 100000 nM. For the same molecule, the IC50 [5] was 0.38 nM and the IC50 (MT4 [6]) was 150 nM.
`CC(C)[C@H](NC(=O)OCc1ccccc1)C(=O)N[C@@H](Cc1ccccc1)[C@@H](O)[C@H](Cc1ccccc1)NC(=O)[C@H](NC(=O)OCc1ccccc1)C(C)C` showed an IC50 [1] of 3 nM.
`CC(C)[C@H](NC(=O)OCc1ccccc1)C(=O)N[C@@H](Cc1ccccc1)[C@@H](O)[C@H](O)[C@H](Cc1ccccc1)NC(=O)[C@H](NC(=O)OCc1ccccc1)C(C)C` gave an IC50 (H9 [2]) of 20 nM, a CC50 (H9 [3]) of 10000 nM and a CC50 (MT4 [4]) of over 100000 nM. The IC50 [1] was 0.22 nM and the IC50 (MT4 [6]) was 80 nM.
With `CC(C)C[C@H](NC(=O)OCc1ccccc1)C(=O)N[C@@H](Cc1ccccc1)C(O)[C@H](Cc1ccccc1)NC(=O)[C@@H](CC(C)C)NC(=O)OCc1ccccc1` (some centres undefined) the IC50 [1] was over 100 nM.
With `CC(=O)N[C@H](C(=O)N[C@H](C(=O)N[C@@H](Cc1ccccc1)C(O)[C@H](Cc1ccccc1)NC(=O)[C@H](NC(=O)[C@H](NC(C)=O)C(C)C)C(C)C)C(C)C)C(C)C` (some centres undefined) the IC50 [1] was 10 nM.
`CC[C@H](C)[C@H](NC(=O)OCc1ccccc1)C(=O)N[C@@H](Cc1ccccc1)C(O)[C@H](Cc1ccccc1)NC(=O)[C@H](NC(=O)OCc1ccccc1)[C@@H](C)CC` (some centres undefined) gave an IC50 [1] of 4.9 nM.
`CC(C)(C)OC(=O)N[C@@H](Cc1ccccc1)[C@@H](O)[C@H](O)[C@H](Cc1ccccc1)NC(=O)OC(C)(C)C` gave an IC50 [1] of 40 nM.
`CC(C)(C)OC(=O)N[C@@H](Cc1ccccc1)[C@H](O)[C@@H](O)[C@H](Cc1ccccc1)NC(=O)OC(C)(C)C` gave an IC50 [1] of 280 nM.
Work on `CC(=O)N[C@@H](Cc1ccccc1)C(O)[C@H](Cc1ccccc1)NC(C)=O` yielded an IC50 [1] of over 10000 nM.
